Assay outcomes (PubChem BioAssay)
Rows were chosen to be rich in hits. Some 1.1% of all compounds tested hit in one or more screens of this group.
Diaph act CS = counter-screen for diaphorase-based assays: diaphorase activators and chemical reducers | activation factor at 20 µM | 190,000 tested, 0.005% active | AID 1229 | Diaphorase/resazurin coupled assay, resorufin fluorescence, 16 min; active compounds read high; 1 = vehicle wells, 0 = NADH-free wells;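 active means diaphorase activity raised at least twofold by the compound at 20 µM; inactive means activation factor below 2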
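Test system: Clostridium kluyveri diaphorase, purified enzyme; input: enzyme 0.07 U/mL final; buffer or medium: 50 mM HEPES pH 7.4 with 4.542 mM MgCl2, 0.005% Tween 20; also added: 0.114 mM NADH and 0.1 mM resazurin, final amounts; schedule: 16 min enzyme reaction, ambient temperature; technique: fluorescence of resorufin, 544 nm excitation, 590 nm emission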
PMI act = phosphomannose isomerase (human) activation; purified human PMI, coupled resazurin fluorescence, 20 min; active compounds read high; 1 = vehicle control, 0 substrate-free wells; 190,000 tested, 0.005% active; AID 1214; activation factor at 20 µM;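 active means activation factor of 2 or more at 20 µM, relative to plate controls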
Target sequence (P34949 whole entry, looked up): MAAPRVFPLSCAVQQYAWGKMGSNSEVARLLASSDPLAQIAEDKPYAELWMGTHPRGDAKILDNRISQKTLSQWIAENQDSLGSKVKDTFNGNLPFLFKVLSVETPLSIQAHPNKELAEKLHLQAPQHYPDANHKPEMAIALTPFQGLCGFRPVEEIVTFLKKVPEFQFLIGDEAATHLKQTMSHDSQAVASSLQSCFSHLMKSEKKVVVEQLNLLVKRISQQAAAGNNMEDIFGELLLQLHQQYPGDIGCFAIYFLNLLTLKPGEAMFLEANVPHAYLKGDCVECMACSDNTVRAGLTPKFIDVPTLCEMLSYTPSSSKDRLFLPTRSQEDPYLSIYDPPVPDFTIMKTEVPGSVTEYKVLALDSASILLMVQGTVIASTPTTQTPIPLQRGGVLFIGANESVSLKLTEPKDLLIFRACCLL
PMI act satM6P = activators of human phosphomannose isomerase at near-saturating mannose 6-phosphate. P34949. coupled PMI enzyme assay, resazurin fluorescence, 20 min; active compounds read high; 1 = untreated enzyme, 0 = substrate-free blank. activation factor at 20 µM. 190,000 tested, 0.34% active;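 active means activation factor of 2 or more at 20 µM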
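Test system: human phosphomannose isomerase with PGI, G6PDH, diaphorase coupling enzymes / Doses: 20 µM compound, 1% DMSO / Times: enzyme reaction with compound 20 min at room temperature / Measured by: Diaphorase-driven resazurin-to-resorufin fluorescence, excitation 544, emission 590 nm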
G6PDH counter = counter-screen for G6PDH assay hits: L. mesenteroides G6PDH inhibition | 200,000 tested, 0.12% active | Purified L. mesenteroides G6PDH, diaphorase/resazurin coupled fluorescence, 45 min | inhibition, % at 5 µM; in the data active means inhibition above about 50%
Diaph inh CS = diaphorase inhibition or chemical oxidation counter-screen | diaphorase resazurin-to-resorufin fluorescence, NADH, 16 min; bacterial (C. kluyveri) enzyme, not human | inhibition, % at 20 µM | 190,000 tested, 0.69% active;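 active means primary screen inhibition at 20 µM above a set limit, cut at about 50% in these data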;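 further: plate controls were DMSO with full reaction for no effect and wells lacking NADH for full effect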
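Detection: fluorescence of resorufin formed from resazurin, Ex 544/Em 590 nm; test system: Clostridium kluyveri diaphorase enzyme; amount: 0.14 U/mL diaphorase, enzyme working solution; times: 16-min room-temperature incubation before reading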
An asterisk follows results filed as active.

SMILES	Diaph act CS	PMI act	PMI act satM6P	G6PDH counter	Diaph inh CS
O=C(O)c1ccccc1NS(=O)(=O)c1ccc(NNC(=S)Nc2ccc(OC(F)F)cc2)c([N+](=O)[O-])c1	0.3	0.6	0.5	7	67*
NC(=O)C1CCN(C(=O)CN2CCCc3ccccc32)CC1	0.9	1.5	2*	-9	6
Cc1cc(C)c2c(c1)C1C=CCC1C(c1ccc(S(=O)(=O)N3CCOCC3)cc1)N2 (stereo unspecified)	0.8	1.4	2.2*	2	20
CSc1ccccc1NC(=O)CN(C)CC(=O)Nc1ccccc1C(F)(F)F	1	1.1	1.1	-2	0
O=C(Nc1ccccc1)N1CCCc2ccccc21	0.9	1	1	10	6
Cc1cc(C)c(C#N)c(SCc2[nH]nc3c2C(c2ccc(F)cc2)C(C#N)=C(N)O3)n1 (stereo unspecified)	0.5	0.9	0.8	-5	46
O=C(CC1Nc2cccc3cccc(c23)NC1=O)Nc1ccccc1 (stereo unspecified)	0.6	0.8	0.6	3	36
O=C(c1cnn2c(C(F)(F)F)cc(-c3cccs3)nc12)N1CCOCC1	0.8	1	1	2	16
CC(C)CC(=O)NC(=S)Nc1sc2c(c1C(N)=O)CCC2	0.7	0.8	0.9	8	28
Cc1cc(C#N)c(C)c(SCc2[nH]nc3c2C(c2ccccc2)C(C#N)=C(N)O3)n1 (stereo unspecified)	0.5	0.9	0.7	1	54*
COc1ccc(C(=O)c2c(C(F)(F)F)oc3c2C(=O)c2ccccc2C3=O)cc1	0.9	1.5	2*	54*	7
Cc1c(N/N=C(\C#N)C(=O)c2ccccc2)c(=O)n(-c2ccccc2)n1C	1.1	1.6	2.1*	-3	-15
S=C1NC2(CCCCC2)NN1c1ccccc1	1	1.8	2.9*	6	-5
Cc1ccc(SCCC(=O)OC(C(=O)NC(N)=O)C(C)C)cc1 (stereo unspecified)	0.9	1.1	1	10	10
Cc1cc(C)n(-c2ccc(N3CCOCC3)nn2)n1	0.9	0.9	0.9	30	9
COCCNc1nnc(SCC(=O)c2c[nH]c3ccccc23)s1	1	0.9	0.9	8	1
O=C(Nc1ccc2c(c1)nc1n2CCN(Cc2ccccc2)C1)NC1CCCCC1	0.8	1.2	1.4	26	17
O=C(CSc1nc2ccccc2s1)Nc1ccc(Cl)c(C(=O)O)c1	0.9	1.4	2.3*	-5	15
CC1(c2ccc([N+](=O)[O-])c(CS(=O)(=O)c3ccccc3)c2)OCCO1	0.9	1.1	1	0	5
O=C1c2ccccc2C(=O)N1/N=C/c1ccc(O)c(O)c1	0.5	0.6	0.9	12	52*
O=C(N/N=C/c1oc(O)c2ccccc12)c1ccccc1	1	1.8	2.4*	0	-2
Oc1ccc(/C=N/Nc2cc(N3CCCC3)nc(N3CCCC3)n2)cc1O	0.4	0.4	0.4	49	62*
CCOC(=O)C1(Cc2ccccc2C)CCCN(Cc2cc(OC)c(O)c(OC)c2)C1 (stereo unspecified)	0.9	0.8	0.3	59*	12
COc1cc(CN2CCNC(=O)C2CC(=O)O)cc(OC)c1 (stereo unspecified)	0.2	1	1	-1	85*
COc1ccc2cc(C(c3nnnn3C(C)(C)C)N3CCc4ccccc4C3)c(=O)[nH]c2c1 (stereo unspecified)	0.5	1	1.5	-22	52*
SMILES	Diaph act CS	PMI act	PMI act satM6P	G6PDH counter	Diaph inh CS
Cc1c(N=C2C=CC(=O)c3ccccc32)c(=O)n(-c2ccccc2)n1C	0.4	0.4	0.3	9	58*
CCSc1ccc2nnc(-c3cccc(F)c3)n2n1	0.7	1	2*	3	32
COc1ccc(NS(=O)(=O)c2ccc(C)c(NC(=O)c3ccc(C)c(S(=O)(=O)N4CCOCC4)c3)c2)cc1	0.5	0.7	0.8	8	50*
Cc1cc(C)c(NS(=O)(=O)c2cccc3cccnc23)c(C)c1	0.9	0.9	1	2	10
CCOC(=O)c1c(NC(=S)Nc2ccc(Cl)cc2)sc(C)c1C	0.9	1	1	4	8
CSc1ccc(/C=N/Nc2ccc(Cl)c(C(=O)O)c2)cc1	0.9	1.7	2.4*	4	9
Cc1nn(-c2ccccc2)c(C)c1/C=N/n1c(-c2ccc(Cl)cc2)n[nH]c1=S	0.9	0.9	0.9	-26	7
Cc1ccc(S(=O)(=O)NNC(=O)c2cccs2)c(C)c1	0.9	1.1	1.1	0	8
Cc1cc2cc(C(c3nnnn3Cc3ccco3)N3CCc4ccccc43)c(=O)[nH]c2cc1C (stereo unspecified)	0.2	0.6	0.9	23	83*
N#CC1=C2SCN(c3ccc(F)cc3)CN2C(=O)CC1c1cccc(F)c1 (stereo unspecified)	0.5	0.6	0.9	42	48
O=C(COc1ccccc1[N+](=O)[O-])N/N=C/c1ccc(O)c([N+](=O)[O-])c1	1	1.1	1	8	-2
C=CCN=C1SC(C)(C)C(=O)N1S(=O)(=O)c1ccc(C)cc1	0.8	1	1	3	16
CCN(CC)CCNC(=O)CSc1c2c(nc3cc(Cl)ccc13)CCCC2	0.5	0.7	0.4	6	53*
CCn1c(SCc2nc3sc(C(=O)O)c(C)c3c(=O)[nH]2)nc2ccccc21	0.4	1.5	1.9	7	61*
CCOC(=O)c1c(C)oc2c1c(C=NCc1ccccn1)c(O)c1ccccc12	0.4	0.4	0.7	-52	64*
CC(C)(C)C(=O)NC(=S)Nc1sc2c(c1C(N)=O)CCC2	0.5	0.7	1	0	50*
CCN=C1NN=C(c2cc(C)n(CCc3ccccc3)c2C)CS1	0.9	1.6	2.2*	5	13
CN1CCN(C(=O)c2ccc(-n3cccn3)nc2)CC1	0.9	0.9	0.9	10	10
COCCOC(=O)C1=C(C)NC2(O)c3ccccc3C(=O)C12O (stereo unspecified)	0.3	0.3	0.3	6	74*
COC(=O)C1=C(C)N(C)C(=O)NC1c1cc2c(cc1[N+](=O)[O-])OCO2 (stereo unspecified)	0.4	0.6	0.6	10	59*
Oc1ccc(/C=N/Nc2cc(N3CCOCC3)nc(N3CCOCC3)n2)cc1O	0.4	0.2	0.4	37	64*
COc1ccccc1NC(=O)CCC(=O)OCc1ccc(Cl)cc1	1.2	1.2	1.1	16	-21
CCc1[nH]c(=S)c(C#N)c2c1CCCC2	0.8	1.6	2.2*	2	18
CCc1ccc(N2CSC3=C(C#N)C(c4cccs4)CC(=O)N3C2)cc1 (stereo unspecified)	0.7	1.2	1.7	-14	34
COc1cccc(-n2c(SCc3cc(=O)oc4cc(O)c(O)cc34)nc3ccccc3c2=O)c1	0.4	0.4	0.5	-2	59*
CSc1nc(-c2ccccc2)[nH]c(=S)c1C(C)=O	0.3	1	1.1	-2	73*
O=C1CC(=O)N(Cc2ccco2)C(=O)N1	1	1.2	1.5	1	4
O=c1ccc2cc3c([nH]c4ccc(Br)cc43)oc-2c1O	0.2	0.3	0.4	16	76*
CCSCc1nnc(SCC(=O)Nc2ccc(OC)cc2)n1C	1	1	1	6	0
